# Laboratory results published in ChEMBL document CHEMBL2146441, “2,6-Disubstituted imidazo[2,1-b][1,3,4]thiadiazoles: search for anticancer agents” (2012).
# Experiments:
# Assay type in all cases: functional
# NCI-H322M = assay: Cytotoxicity against human NCI-H322M cells assessed as cell growth at 10^-6 M after 48 hrs by SRB assay; settings: read-out: Activity
# OVCAR-4 = assay: Cytotoxicity against human OVCAR4 cells assessed as cell growth at 10^-4 M after 48 hrs by SRB assay; settings: OVCAR-4, 48 h, read-out: Activity
# HT-29 [1] = assay: Cytotoxicity against human HT-29 cells assessed as cell growth at 10^-5 M after 48 hrs by SRB assay; settings: HT-29, 48 h, read-out: Activity
# Summary of the method: (§1)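 NCI-60 five-dose screen. Cells were grown in RPMI 1640 with 5% FBS and seeded at 5000–40,000 cells/well according to doubling time. They were pre-incubated 24 h at 37 °C in 5% CO₂, and time-zero (Tz) plates were TCA-fixed at drug addition. Five 10-fold dilutions of DMSO stock were applied for 48 h. Read-out was SRB staining, 515 nm absorbance, with percent growth calculated versus Tz and untreated control.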
# SR [2] = assay: Cytotoxicity against human SR cells assessed as cell growth at 10^-6 M after 48 hrs by SRB assay; settings: read-out: Activity
# OVCAR-5 = assay: Cytotoxicity against human OVCAR5 cells assessed as cell growth at 10^-5 M after 48 hrs by SRB assay; settings: OVCAR-5, 48 h, read-out: Activity
# BT-549 = assay: Cytotoxicity against human BT549 cells assessed as cell growth at 10^-5 M after 48 hrs by SRB assay; settings: BT-549, 48 h, read-out: Activity
# Summary of the method: (§2)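 NCI-60 screen: lines kept in RPMI 1640 with 5% FBS, seeded at 5000–40,000 cells/well by doubling time, preincubated 24 h at 37 °C in 5% CO2. Time-zero plates TCA-fixed at drug addition. DMSO stocks diluted in medium, 48 h exposure. Fixation in cold TCA (final 10% adherent, 16% suspension), 0.4% SRB stain, solubilised in 10 mM Tris base, A515. Percent growth computed against control and time-zero.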
# MOLT-4 = assay: Cytotoxicity against human MOLT4 cells assessed as cell growth at 10^-6 M after 48 hrs by SRB assay; settings: MOLT-4, 48 h, read-out: Activity
# HCT-116 = assay: Growth inhibition of human HCT116 cells after 48 hrs by SRB assay; settings: HCT-116, 48 h
# Summary of the method: (§3)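 Adherent NCI-60 lines grown in RPMI 1640 with 5% FBS, seeded at 5000–40,000 cells/well, and preincubated 24 h at 37 °C, 5% CO2. Compound, stocked in DMSO, given either once at 10^-5 M or at five 10-fold dilutions for 48 h. Cells fixed with cold TCA (final 10%), stained with 0.4% SRB, and read at 515 nm. GI50 taken as 50% reduction in net protein increase versus time-zero and control plates.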
# ACHN = assay: Cytotoxicity against human ACHN cells assessed as cell growth at 10^-7 M after 48 hrs by SRB assay; settings: read-out: Activity; summary of the method: as §2
# NCI-H460 = assay: Cytotoxicity against human NCI-H460 cells assessed as cell growth at 10^-7 M after 48 hrs by SRB assay; settings: NCI-H460, 48 h, read-out: Activity
# M14 = assay: Cytotoxicity against human M14 cells assessed as cell growth at 10^-5 M after 48 hrs by SRB assay; settings: M14, 48 h, read-out: Activity
# SR [3] = assay: Cytotoxicity against human SR cells assessed as cell growth at 10^-8 M after 48 hrs by SRB assay; settings: read-out: Activity
# IGROV-1 = assay: Cytotoxicity against human IGROV1 cells assessed as cell growth at 10^-8 M after 48 hrs by SRB assay; settings: IGROV-1, 48 h, read-out: Activity
# SK-MEL-2 = assay: Growth inhibition of human SK-MEL-2 cells after 48 hrs by SRB assay; settings: SK-MEL-2, 48 h; for CC50: read-out: LC50 (the source's name); summary of the method: as §3
# SK-OV-3 = assay: Cytotoxicity against human SKOV3 cells assessed as cell growth at 10^-7 M after 48 hrs by SRB assay; settings: SK-OV-3, 48 h, read-out: Activity
# HT-29 [4] = assay: Cytotoxicity against human HT-29 cells assessed as cell growth at 10^-7 M after 48 hrs by SRB assay; settings: HT-29, 48 h, read-out: Activity; summary of the method: as §1
# T47D = assay: Cytotoxicity against human T47D cells assessed as cell growth at 10^-4 M after 48 hrs by SRB assay; settings: read-out: Activity
# KM12 = assay: Cytotoxicity against human KM12 cells assessed as cell growth at 10^-7 M after 48 hrs by SRB assay; settings: KM12, 48 h, read-out: Activity
# SW-620 = assay: Cytotoxicity against human SW620 cells assessed as cell growth at 10^-4 M after 48 hrs by SRB assay; settings: SW-620, 48 h, read-out: Activity
# [5] = Cytotoxicity against human NCI-ADR-RES cells assessed as cell growth at 10^-8 M after 48 hrs by SRB assay; settings: read-out: Activity
# UO-31 = assay: Cytotoxicity against human UO31 cells assessed as cell growth at 10^-6 M after 48 hrs by SRB assay; settings: UO-31, 48 h, read-out: Activity
# SNB-75 = assay: Cytotoxicity against human SNB75 cells assessed as cell growth at 10^-8 M after 48 hrs by SRB assay; settings: SNB-75, 48 h, read-out: Activity
# HL-60 = assay: Cytotoxicity against human HL60 cells assessed as cell growth at 10^-8 M after 48 hrs by SRB assay; settings: HL-60, 48 h, read-out: Activity; summary of the method: as §1
# EKVX = assay: Cytotoxicity against human EKVX cells assessed as cell growth at 10^-4 M after 48 hrs by SRB assay; settings: read-out: Activity; summary of the method: as §2
# SF-295 = assay: Cytotoxicity against human SF295 cells assessed as cell growth at 10^-8 M after 48 hrs by SRB assay; settings: SF-295, 48 h, read-out: Activity
# RXF 393 = assay: Cytotoxicity against human RXF393 cells assessed as cell growth at 10^-8 M after 48 hrs by SRB assay; settings: RXF 393, 48 h, read-out: Activity
# Malme-3M = assay: Growth inhibition of human MALME-3M cells after 48 hrs by SRB assay; settings: for CC50: read-out: LC50 (the source's name); summary of the method: as §3
# MDA-MB-231 = assay: Growth inhibition of human MDA-MB-231 cells after 48 hrs by SRB assay; settings: MDA-MB-231, 48 h; summary of the method: as §3
# TK-10 = assay: Growth inhibition of human TK10 cells after 48 hrs by SRB assay; settings: TK-10, 48 h; for CC50: read-out: LC50 (the source's name); summary of the method: as §3
# UACC-257 = assay: Cytotoxicity against human UACC257 cells assessed as cell growth at 10^-5 M after 48 hrs by SRB assay; settings: UACC-257, 48 h, read-out: Activity
# UACC-62 = assay: Cytotoxicity against human UACC62 cells assessed as cell growth at 10^-7 M after 48 hrs by SRB assay; settings: UACC-62, 48 h, read-out: Activity
smiles,measurement,setting,value
COc1ccc(-c2nn3cc(-c4ccc(O)cc4O)nc3s2)cc1,growth at 1 µM,NCI-H322M,77%
same,growth at 100 µM,OVCAR-4,-22%
same,growth at 10 µM,HT-29 [1],9%
same,growth at 1 µM,SR [2],72%
same,growth at 10 µM,OVCAR-5,20%
same,growth at 10 µM,BT-549,12%
same,growth at 1 µM,MOLT-4,78%
same,GI50,HCT-116,1760 nM
same,LC50 (50% lethal concentration),HCT-116,8.25 µM
same,TGI,HCT-116,3.81 µM
same,growth at 0.1 µM,ACHN,101%
same,growth at 0.1 µM,NCI-H460,101%
same,growth at 10 µM,M14,17%
same,growth at 0.01 µM,SR [3],89%
same,growth at 0.01 µM,IGROV-1,96%
same,GI50,SK-MEL-2,2.85 µM
same,TGI,SK-MEL-2,14.2 µM
same,CC50,SK-MEL-2,> 100 µM
same,growth at 0.1 µM,SK-OV-3,94%
same,growth at 0.1 µM,HT-29 [4],94%
same,growth at 100 µM,T47D,-20%
same,growth at 0.1 µM,KM12,96%
same,growth at 100 µM,SW-620,6%
same,growth at 0.01 µM,[5],101%
same,growth at 1 µM,UO-31,68%
same,growth at 0.01 µM,SNB-75,69%
same,growth at 0.01 µM,HL-60,96%
same,growth at 100 µM,EKVX,-9%
same,growth at 0.01 µM,SF-295,95%
same,growth at 0.01 µM,RXF 393,99%
same,GI50,Malme-3M,1320 nM
same,TGI,Malme-3M,4.7 µM
same,CC50,Malme-3M,> 100 µM
same,GI50,MDA-MB-231,1370 nM
same,TGI,MDA-MB-231,3.57 µM
same,GI50,TK-10,3.46 µM
same,TGI,TK-10,17.4 µM
same,CC50,TK-10,> 100 µM
same,growth at 10 µM,UACC-257,36%
same,growth at 0.1 µM,UACC-62,95%
COc1ccc(-c2nn3cc(-c4cccc(N)c4)nc3s2)cc1,growth at 1 µM,NCI-H322M,86%
same,growth at 100 µM,OVCAR-4,-34%
same,growth at 10 µM,HT-29 [1],27%
same,growth at 1 µM,SR [2],81%
same,growth at 10 µM,OVCAR-5,47%
same,growth at 10 µM,BT-549,24%
same,growth at 1 µM,MOLT-4,76%
same,GI50,HCT-116,3510 nM
same,LC50 (50% lethal concentration),HCT-116,41.4 µM
same,TGI,HCT-116,14.2 µM
same,growth at 0.1 µM,ACHN,105%
same,growth at 0.1 µM,NCI-H460,92%
same,growth at 10 µM,M14,34%
same,growth at 0.01 µM,SR [3],103%
same,growth at 0.01 µM,IGROV-1,102%
same,GI50,SK-MEL-2,5.35 µM
same,TGI,SK-MEL-2,31.9 µM
same,CC50,SK-MEL-2,> 100 µM
same,growth at 0.1 µM,SK-OV-3,97%
same,growth at 0.1 µM,HT-29 [4],100%
same,growth at 100 µM,T47D,-14%
same,growth at 0.1 µM,KM12,100%
same,growth at 100 µM,SW-620,-5%
same,growth at 0.01 µM,[5],100%
same,growth at 1 µM,UO-31,60%
same,growth at 0.01 µM,SNB-75,70%
same,growth at 0.01 µM,HL-60,103%
same,growth at 100 µM,EKVX,-18%
same,growth at 0.01 µM,SF-295,95%
same,growth at 0.01 µM,RXF 393,90%
same,GI50,Malme-3M,1740 nM
same,TGI,Malme-3M,6.5 µM
same,CC50,Malme-3M,47.3 µM
same,GI50,MDA-MB-231,1580 nM
same,LC50 (concentration killing 50% of cells present at time zero),MDA-MB-231,> 100 µM
same,TGI,MDA-MB-231,13.2 µM
same,GI50,TK-10,7.56 µM
same,TGI,TK-10,37.4 µM
same,CC50,TK-10,> 100 µM
same,growth at 10 µM,UACC-257,63%
same,growth at 0.1 µM,UACC-62,90%
